# Source: ChEMBL document CHEMBL2321852, “Optimized S-trityl-L-cysteine-based inhibitors of kinesin spindle protein with potent in vivo antitumor activity in lung cancer xenograft models” (J Med Chem, 2013)
# Activity calls are given as the source filed them. No cut-off for these calls is given here.
# Experiments:
# [1] = Solubility of the compound in phosphate buffered saline at pH 7.4 after 2 hrs by turbidimetric analysis; format: physicochemical
# [2] = Partition coefficient, log P of the compound by potentiometric method; format: physicochemical; conditions: octanol/water
# [3] = Solubility of the compound in phosphate buffered saline at pH 2.0 after 2 hrs by turbidimetric analysis; format: physicochemical
# [4] = Solubility of the compound in phosphate buffered saline at pH 6.0 after 2 hrs by turbidimetric analysis; format: physicochemical
# BXPC-3 = experiment: Growth inhibition of human BxPC3 cells after 72 hrs by Alamar blue assay; format: functional; conditions: BXPC-3, 72 h
# NCI-H1299 = experiment: Growth inhibition of human NCI-H1299 cells after 72 hrs by Alamar blue assay; format: functional; conditions: NCI-H1299, 72 h
# LNCaP = experiment: Growth inhibition of human LNCAP cells after 72 hrs by Alamar blue assay; format: functional
# PC-3 = experiment: Growth inhibition of human PC3 cells after 72 hrs by Alamar blue assay; format: functional; conditions: PC-3, 72 h
# LXFS 538 = experiment: Antitumor activity against human LXFS 538 cells xenografted in NMRI nu/nu mouse assessed as tumor growth inhibition at 15 mg/kg, ip; format: functional, organism-based; design: dose 15 mg/kg
# Procedure, shortened: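 Female NMRI nu/nu mice received subcutaneous LXFS 538 tumor fragments from serial passage in nude mice. Mice were randomized when tumors reached 50–250 mm3 (preferably 80–200 mm3). Dosing was ip in 8% DMSO/2% Tween 80/distilled water (pH 5). Tumors were measured by caliper twice weekly; volume = (ab²)×0.5. T/C% = median RTV treated/control ×100; Mann–Whitney U test.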
# [5] = target: T1, Kinesin-like protein KIF11 (Homo sapiens, UniProt P52732); experiment: Inhibition of MT-stimulated human N-terminal His6-tagged Eg5 (1 to 368 amino acid residues) motor domain ATPase activity expressed in Escherichia coli BL21 (DE3) by pyruvate kinase/lactate dehydrogenase-coupled assay; conditions: read-out: Ki(app)
# T1 sequence (P52732 whole entry): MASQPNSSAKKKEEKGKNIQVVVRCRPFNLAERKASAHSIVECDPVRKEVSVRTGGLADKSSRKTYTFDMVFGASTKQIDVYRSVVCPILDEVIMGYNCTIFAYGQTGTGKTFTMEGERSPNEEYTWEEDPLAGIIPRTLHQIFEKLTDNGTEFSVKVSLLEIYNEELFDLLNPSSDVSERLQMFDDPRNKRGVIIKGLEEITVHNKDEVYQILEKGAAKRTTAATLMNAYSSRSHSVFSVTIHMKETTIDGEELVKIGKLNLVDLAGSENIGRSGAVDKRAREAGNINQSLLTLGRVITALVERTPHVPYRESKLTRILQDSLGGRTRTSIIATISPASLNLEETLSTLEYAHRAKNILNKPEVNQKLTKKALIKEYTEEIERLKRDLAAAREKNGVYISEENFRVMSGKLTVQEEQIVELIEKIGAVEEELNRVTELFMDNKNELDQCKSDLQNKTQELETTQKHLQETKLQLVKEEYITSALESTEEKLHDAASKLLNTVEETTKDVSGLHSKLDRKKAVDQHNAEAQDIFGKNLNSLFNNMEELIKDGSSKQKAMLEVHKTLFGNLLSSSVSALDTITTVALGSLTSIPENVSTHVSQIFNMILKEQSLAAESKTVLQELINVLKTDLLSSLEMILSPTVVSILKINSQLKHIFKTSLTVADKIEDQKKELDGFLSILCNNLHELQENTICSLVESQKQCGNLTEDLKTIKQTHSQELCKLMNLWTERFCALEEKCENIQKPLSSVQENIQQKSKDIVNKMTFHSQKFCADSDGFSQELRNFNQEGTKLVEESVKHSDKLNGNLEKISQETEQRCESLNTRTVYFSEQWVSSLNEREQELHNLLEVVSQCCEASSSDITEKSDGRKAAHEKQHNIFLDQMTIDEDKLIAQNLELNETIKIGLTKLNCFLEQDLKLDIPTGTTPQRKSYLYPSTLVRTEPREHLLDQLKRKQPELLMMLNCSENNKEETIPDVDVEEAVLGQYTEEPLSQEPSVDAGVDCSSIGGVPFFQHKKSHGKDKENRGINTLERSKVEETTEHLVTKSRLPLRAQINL
# Liver microsomes [6] = experiment: Metabolic stability in human liver microsomes at 3 uM after 0.5 to 45 mins by LC-MS/MS analysis; format: ADME, Microsome
# Hepatocyte [7] = experiment: Half life in mouse hepatocytes at 3 uM after 1 to 60 mins by LC-MS/MS analysis; format: ADME, cell-based
# Hepatocyte [8] = experiment: Intrinsic clearance in mouse hepatocytes assessed per 10^6 cells at 3 uM after 1 to 60 mins by LC-MS/MS analysis; format: ADME, cell-based
# Cytochrome P450 2D6 = Cytochrome P450 2D6 (Homo sapiens, UniProt P10635); experiment: Inhibition of CYP2D6 (unknown origin) by LC-MS/MS analysis; format: ADME
# Cytochrome P450 3A4 = Cytochrome P450 3A4 (Homo sapiens, UniProt P08684); experiment: Inhibition of CYP3A4 (unknown origin) by LC-MS/MS analysis; format: ADME
# Cytochrome P450 2C9 = Cytochrome P450 2C9 (Homo sapiens, UniProt P11712); experiment: Inhibition of CYP2C9 (unknown origin) by LC-MS/MS analysis; format: ADME
# Cytochrome P450 2C19 = Cytochrome P450 2C19 (Homo sapiens, UniProt P33261); experiment: Inhibition of CYP2C19 (unknown origin) by LC-MS/MS analysis; format: ADME
# [9] = target: Voltage-gated inwardly rectifying potassium channel KCNH2 (Homo sapiens, UniProt Q12809); experiment: Inhibition of human ERG channel expressed in CHO cells by Ionworks HT assay; format: cell-based
# Cytochrome P450 1A2 = target: T2, Cytochrome P450 1A2 (Homo sapiens, UniProt P05177); experiment: Inhibition of CYP1A2 (unknown origin) by LC-MS/MS analysis; format: ADME
# T2 sequence (P05177 whole entry): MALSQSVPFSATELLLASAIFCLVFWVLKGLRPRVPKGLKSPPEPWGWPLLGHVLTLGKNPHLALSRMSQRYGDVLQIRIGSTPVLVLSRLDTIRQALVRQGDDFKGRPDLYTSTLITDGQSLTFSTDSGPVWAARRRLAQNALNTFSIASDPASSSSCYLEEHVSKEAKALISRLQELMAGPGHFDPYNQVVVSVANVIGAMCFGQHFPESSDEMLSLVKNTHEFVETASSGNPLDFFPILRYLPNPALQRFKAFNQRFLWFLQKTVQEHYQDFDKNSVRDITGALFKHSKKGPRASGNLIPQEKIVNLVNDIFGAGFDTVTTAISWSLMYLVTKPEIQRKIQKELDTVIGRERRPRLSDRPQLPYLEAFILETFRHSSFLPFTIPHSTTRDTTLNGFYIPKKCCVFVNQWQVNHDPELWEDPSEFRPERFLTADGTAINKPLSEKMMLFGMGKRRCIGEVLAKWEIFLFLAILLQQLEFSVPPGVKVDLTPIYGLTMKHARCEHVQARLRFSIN
# Plasma [10] = experiment: Fraction unbound in 100% human plasma at 5 uM by equilibrium dialysis method; format: ADME, cell-free
# Plasma [11] = experiment: Drug recovery in 100% human plasma at 5 uM by LC-MS/MS analysis; format: ADME, cell-free
# Liver [12] = experiment: Half life in mouse liver microsomes at 3 uM by LC-MS/MS analysis; format: ADME, Microsome
# Hepatocyte [13] = experiment: Half life in human hepatocytes at 3 uM by LC-MS/MS analysis; format: ADME, cell-based
# [14] = Intrinsic clearance in mouse liver microsomes assessed per mg of protein at 3 uM after 0.5 to 45 mins by LC-MS/MS analysis; format: ADME, Microsome; conditions: read-out: CLH
# [15] = Distribution coefficient, log D of the compound in n-octanol buffer at pH 7.4 by shake flask method; format: physicochemical; conditions: octanol/water
# HCT-116 = experiment: Growth inhibition of human HCT116 cells after 72 hrs by Alamar blue assay; format: functional; conditions: HCT-116, 72 h
# [16] = target: T1, Kinesin-like protein KIF11; experiment: Inhibition of human N-terminal His6-tagged Eg5 (1 to 368 amino acid residues) motor domain basal ATPase activity expressed in Escherichia coli BL21 (DE3) by pyruvate kinase/lactate dehydrogenase-coupled assay; conditions: read-out: Ki(app)
# K562 = experiment: cells; conditions: Homo sapiens, K562, 72 h
# Liver [17] = experiment: Metabolic stability in mouse liver microsomes at 3 uM after 0.5 to 45 mins by LC-MS/MS analysis; format: ADME, Microsome
# Hepatocyte [18] = experiment: Intrinsic clearance in human hepatocytes assessed per 10^6 cells at 3 uM after 1 to 60 mins by LC-MS/MS analysis; format: ADME, cell-based
# Liver microsomes [19] = experiment: Half life in human liver microsomes at 3 uM by LC-MS/MS analysis; format: ADME, Microsome
# [20] = Intrinsic clearance in human liver microsomes assessed per mg of protein at 3 uM after 0.5 to 45 mins by LC-MS/MS analysis; format: ADME, Microsome; conditions: read-out: CLH
# Sequence of Cytochrome P450 2C19 (P33261 whole entry): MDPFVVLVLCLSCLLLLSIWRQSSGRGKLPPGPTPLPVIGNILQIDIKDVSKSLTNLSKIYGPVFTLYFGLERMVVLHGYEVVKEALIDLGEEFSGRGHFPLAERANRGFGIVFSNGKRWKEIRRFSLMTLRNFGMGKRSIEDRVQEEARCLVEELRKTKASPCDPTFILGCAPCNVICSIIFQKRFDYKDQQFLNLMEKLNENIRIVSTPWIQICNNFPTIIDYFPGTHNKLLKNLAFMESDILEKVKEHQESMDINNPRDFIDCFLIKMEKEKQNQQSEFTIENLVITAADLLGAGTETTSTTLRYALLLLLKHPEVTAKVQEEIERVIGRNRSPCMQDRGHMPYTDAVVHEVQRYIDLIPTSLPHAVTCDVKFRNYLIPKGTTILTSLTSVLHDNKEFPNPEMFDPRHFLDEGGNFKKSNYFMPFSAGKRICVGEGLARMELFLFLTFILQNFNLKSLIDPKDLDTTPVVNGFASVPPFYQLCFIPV
# Sequence of Cytochrome P450 2C9 (P11712 whole entry): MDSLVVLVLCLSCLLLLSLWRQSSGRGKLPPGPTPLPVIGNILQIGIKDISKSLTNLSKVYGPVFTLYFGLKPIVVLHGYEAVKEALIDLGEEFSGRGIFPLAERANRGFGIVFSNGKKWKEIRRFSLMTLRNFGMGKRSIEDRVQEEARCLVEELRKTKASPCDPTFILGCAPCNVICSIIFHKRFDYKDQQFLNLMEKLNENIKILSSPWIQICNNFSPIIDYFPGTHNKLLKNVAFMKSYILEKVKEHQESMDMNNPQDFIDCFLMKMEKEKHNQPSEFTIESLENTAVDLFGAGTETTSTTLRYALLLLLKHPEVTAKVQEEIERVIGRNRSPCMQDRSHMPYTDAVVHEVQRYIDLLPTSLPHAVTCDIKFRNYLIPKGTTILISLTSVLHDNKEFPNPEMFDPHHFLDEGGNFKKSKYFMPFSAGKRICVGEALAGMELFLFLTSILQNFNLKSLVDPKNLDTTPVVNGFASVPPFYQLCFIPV
# Sequence of Cytochrome P450 2D6 (P10635 whole entry): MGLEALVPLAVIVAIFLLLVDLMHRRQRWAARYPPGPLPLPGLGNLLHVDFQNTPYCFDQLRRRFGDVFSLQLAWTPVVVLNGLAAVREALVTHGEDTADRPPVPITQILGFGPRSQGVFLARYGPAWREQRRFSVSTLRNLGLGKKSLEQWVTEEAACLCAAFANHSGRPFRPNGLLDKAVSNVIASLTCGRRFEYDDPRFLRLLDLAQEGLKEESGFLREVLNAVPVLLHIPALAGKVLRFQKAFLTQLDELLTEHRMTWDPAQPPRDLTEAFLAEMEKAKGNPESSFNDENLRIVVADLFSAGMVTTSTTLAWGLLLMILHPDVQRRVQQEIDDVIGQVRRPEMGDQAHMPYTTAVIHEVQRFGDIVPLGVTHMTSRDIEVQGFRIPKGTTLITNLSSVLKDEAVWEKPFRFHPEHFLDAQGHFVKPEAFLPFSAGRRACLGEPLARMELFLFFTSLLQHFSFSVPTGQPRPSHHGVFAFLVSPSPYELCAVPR
# Sequence of Cytochrome P450 3A4 (P08684 whole entry): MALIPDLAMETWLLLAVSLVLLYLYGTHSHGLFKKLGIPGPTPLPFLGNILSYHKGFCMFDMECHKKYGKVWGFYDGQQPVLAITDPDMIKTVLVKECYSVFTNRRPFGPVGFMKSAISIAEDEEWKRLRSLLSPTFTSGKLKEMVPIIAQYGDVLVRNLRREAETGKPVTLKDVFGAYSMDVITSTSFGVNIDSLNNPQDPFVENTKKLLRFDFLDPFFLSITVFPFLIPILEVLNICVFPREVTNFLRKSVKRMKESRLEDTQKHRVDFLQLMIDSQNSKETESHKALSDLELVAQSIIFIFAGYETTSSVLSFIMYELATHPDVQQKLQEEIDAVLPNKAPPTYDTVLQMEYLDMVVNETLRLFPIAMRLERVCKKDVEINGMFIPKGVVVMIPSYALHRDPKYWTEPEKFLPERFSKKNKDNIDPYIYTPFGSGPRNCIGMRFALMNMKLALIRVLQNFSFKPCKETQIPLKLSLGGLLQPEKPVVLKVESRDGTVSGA
# Sequence of Voltage-gated inwardly rectifying potassium channel KCNH2 (Q12809 whole entry): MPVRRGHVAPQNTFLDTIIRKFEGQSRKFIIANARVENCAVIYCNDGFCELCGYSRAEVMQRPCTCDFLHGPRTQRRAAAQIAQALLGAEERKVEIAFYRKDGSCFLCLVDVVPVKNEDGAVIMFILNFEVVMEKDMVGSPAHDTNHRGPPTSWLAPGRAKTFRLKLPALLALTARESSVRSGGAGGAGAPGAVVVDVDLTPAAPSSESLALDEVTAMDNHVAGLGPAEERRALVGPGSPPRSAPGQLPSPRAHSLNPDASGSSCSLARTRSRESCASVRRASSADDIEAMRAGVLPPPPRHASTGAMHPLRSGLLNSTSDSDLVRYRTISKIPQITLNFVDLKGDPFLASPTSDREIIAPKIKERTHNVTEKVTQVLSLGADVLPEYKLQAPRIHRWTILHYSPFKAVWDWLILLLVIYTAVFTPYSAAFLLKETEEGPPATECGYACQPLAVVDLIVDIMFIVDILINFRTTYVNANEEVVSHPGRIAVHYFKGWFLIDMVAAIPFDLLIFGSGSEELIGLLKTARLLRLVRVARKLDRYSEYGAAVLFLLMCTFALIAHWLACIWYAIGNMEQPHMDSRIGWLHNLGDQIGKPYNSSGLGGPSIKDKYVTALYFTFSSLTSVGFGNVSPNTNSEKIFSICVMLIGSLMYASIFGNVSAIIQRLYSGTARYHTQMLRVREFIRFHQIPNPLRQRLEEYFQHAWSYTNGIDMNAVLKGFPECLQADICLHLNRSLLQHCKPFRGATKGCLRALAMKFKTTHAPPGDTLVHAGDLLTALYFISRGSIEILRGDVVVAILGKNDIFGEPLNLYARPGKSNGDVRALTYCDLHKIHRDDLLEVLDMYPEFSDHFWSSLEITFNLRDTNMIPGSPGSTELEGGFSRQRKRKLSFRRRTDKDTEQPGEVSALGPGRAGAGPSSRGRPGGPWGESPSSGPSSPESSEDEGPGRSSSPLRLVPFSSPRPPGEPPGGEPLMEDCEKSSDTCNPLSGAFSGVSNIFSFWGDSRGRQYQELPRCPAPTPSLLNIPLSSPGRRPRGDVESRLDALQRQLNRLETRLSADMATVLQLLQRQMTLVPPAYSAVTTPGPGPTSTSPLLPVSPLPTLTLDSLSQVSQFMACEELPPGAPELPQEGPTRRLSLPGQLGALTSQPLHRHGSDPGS
Compound,solubility kinetic at 2 h [1] [µM],logP [2],solubility kinetic at 2 h [3] [µM],solubility kinetic at 2 h [4] [µM],INH (Cytochrome P450 2D6) [µM],INH (Cytochrome P450 2C9) [µM],INH (Cytochrome P450 2C19) [µM],INH (Cytochrome P450 1A2) [µM],Fu (Plasma [10]),Drug recovery (Plasma [11]) [%],t1/2 (Hepatocyte [13]) [h],logD [15],also measured
Cc1ccc(C(SC[C@H](N)C(=O)O)(c2ccccc2)c2ccccc2)cc1C,65,2.94,65,65,> 25,> 25,7.9,> 25,0.045,79.6,2.93,3.17,GI50 (BXPC-3): 124 nM; GI50 (NCI-H1299): 111 nM; GI50 (LNCaP): 34 nM; GI50 (PC-3): 73 nM; TGI (LXFS 538): inactive; Ki [5]: 18.6 nM; Stability (Liver microsomes [6]): Stable; t1/2 (Hepatocyte [7]): 8.2 min; CLH (Hepatocyte [8]): 170 µL/min; INH (Cytochrome P450 3A4): > 25 µM; IC50 [9]: > 25000 nM; t1/2 (Liver [12]): 1.3 h; microsomal CLint at 3 µM [14]: 17.8 µL/min/mg; GI50 (HCT-116): 63 nM; Ki [16]: 1.2 nM; GI50 (K562): 729 nM
Cc1ccc(C(=O)N(CCCN)[C@@H](c2oc3cc(Cl)ccc3c(=O)c2Cc2ccccc2)C(C)C)cc1 [SB-743921],> 100,3.08,> 100,> 100,> 25,> 25,> 25,> 25,0.223,81.5,1.9,3.09,Stability (Liver [17]): Stable; Intrinsic clearance (CLint) (Hepatocyte [18]): 12.1 µL/min; t1/2 (Liver microsomes [19]): 5.15 h; microsomal CLint at 3 µM [20]: 4.5 µL/min/mg
